Shown are actives, neighbours in structure and some others; about 2.3% of the full set was active somewhere.
TRPC4 potent = positive allosteric modulators of TRPC4, primary screen, cell-based, mouse TRPC4beta, HEK293 mu-opioid, Fluo-4 calcium; AID 2227, 2009; Short transient receptor potential channel 4 (Mus musculus), Q9QUQ5; 310,000 compounds, 0.42% hits; DAMGO EC20, Fluo-4 Ca2+ flux; stronger effect = higher value; B-score at 10 µM;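 active means B-score of calcium response area above 5 SD of library B-scores, with initial fluorescence ratio within 5 SD of library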;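 further: B-score of integrated fluorescence ratio over time as area under calcium response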
Target sequence (Q9QUQ5 whole entry, looked up): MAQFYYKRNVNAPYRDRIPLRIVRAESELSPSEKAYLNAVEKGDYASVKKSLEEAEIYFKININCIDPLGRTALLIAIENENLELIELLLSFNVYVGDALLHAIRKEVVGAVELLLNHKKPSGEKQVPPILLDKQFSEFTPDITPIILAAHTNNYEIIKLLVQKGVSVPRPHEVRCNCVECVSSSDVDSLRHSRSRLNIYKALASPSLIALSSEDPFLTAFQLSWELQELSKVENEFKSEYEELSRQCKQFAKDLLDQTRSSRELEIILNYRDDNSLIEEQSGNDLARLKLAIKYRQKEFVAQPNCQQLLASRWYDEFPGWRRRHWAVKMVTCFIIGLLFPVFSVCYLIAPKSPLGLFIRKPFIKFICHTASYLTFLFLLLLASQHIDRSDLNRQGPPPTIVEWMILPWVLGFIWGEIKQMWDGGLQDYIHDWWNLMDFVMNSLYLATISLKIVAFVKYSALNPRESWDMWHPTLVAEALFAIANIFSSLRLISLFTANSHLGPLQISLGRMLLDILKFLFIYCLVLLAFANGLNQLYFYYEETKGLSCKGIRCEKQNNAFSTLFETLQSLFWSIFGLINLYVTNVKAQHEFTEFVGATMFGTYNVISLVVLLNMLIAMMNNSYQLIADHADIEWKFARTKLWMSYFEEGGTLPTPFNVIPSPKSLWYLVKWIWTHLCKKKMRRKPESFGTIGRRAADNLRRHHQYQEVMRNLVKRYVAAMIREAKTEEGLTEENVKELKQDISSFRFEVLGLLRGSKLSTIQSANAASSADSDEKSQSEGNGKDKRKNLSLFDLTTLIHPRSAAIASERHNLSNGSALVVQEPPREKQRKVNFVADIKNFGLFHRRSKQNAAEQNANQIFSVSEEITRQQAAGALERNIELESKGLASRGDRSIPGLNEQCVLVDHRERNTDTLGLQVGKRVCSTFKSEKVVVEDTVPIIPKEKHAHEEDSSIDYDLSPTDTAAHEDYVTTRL
TRPC6 activator = mouse TRPC6 channel activators, primary screen, cell-based, HEK293, membrane potential dye. B-score at 10 µM. Short transient receptor potential channel 6 (Mus musculus), Q61143. 310,000 compounds, 0.13% hits. HEK293-TRPC6 membrane potential dye fluorescence; stronger effect = higher value;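 active means B-score of the integrated fluorescence ratio above library mean plus 3 SD, and starting fluorescence ratio within library mean plus 5 SD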;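 further: higher score means more depolarization so channel activation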
TRPC4 inh = inhibitors of mouse TRPC4 channel, primary screen, Fluo4 calcium, HEK293 TRPC4beta/mu-opioid cells. Short transient receptor potential channel 4 (Mus musculus), Q9QUQ5. DAMGO-evoked Fluo4 calcium flux; stronger effect = lower value. B-score at 10 µM. 300,000 compounds, 0.39% hits. AID 2247, 2010;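 active means B-score over 3 SD under the library average, no early fluorescence shift, positive overall ratio signal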
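Assay system: HEK293 cells with stable TRPC4beta plus mu-opioid receptor expression; Probe or stimulus: DAMGO in two steps, submaximal then maximal; Dosing: single-point compound dosing; Measured by: Fluo4 calcium-dye fluorescence, kinetic read; Read-out basis: B score from integrated Fluo4 fluorescence ratio.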
TRPC6 inhibitor = mouse TRPC6 channel inhibitors, primary screen, cell-based, HEK293, membrane potential dye; ACh-evoked depolarization; stronger effect = lower value; Short transient receptor potential channel 6 (Mus musculus), Q61143; AID 2553, 2010; 310,000 compounds, 1.1% hits; B-score at 10 µM;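 active means B-score under library mean minus 3 SD, initial fluorescence not abnormally high, positive integrated signal ratio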;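 further: B-score derived from integrated fluorescence ratio over the kinetic read; more negative B-score means stronger inhibition of depolarization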
TRPC4 agonist = activators of mouse TRPC4 channel, primary screen, Fluo4 calcium, HEK293 TRPC4beta/mu-opioid cells; Short transient receptor potential channel 4 (Mus musculus), Q9QUQ5; Fluo4 calcium fluorescence; stronger effect = higher value; B-score at 10 µM; 310,000 compounds, 0.49% hits; AID 2237, 2010;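 active means B-score above 5 SD of library B-scores, and initial fluorescence ratio not above library mean plus 5 SD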;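 further: positive B-score marks a calcium rise read as TRPC4 activation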
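Technique: kinetic Fluo4 calcium fluorescence; Test system: TRPC4beta and mu-opioid receptor HEK293 stable cells; Measure: B-scored integrated calcium fluorescence ratio; Benchmarks: low control buffer alone, high control maximal DAMGO; Schedule: 45 min room-temperature Fluo4 loading, 110 s read.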
Active calls of the source: *; i = inactive.

SMILES | TRPC4 potent | TRPC6 activator | TRPC4 inh | TRPC6 inhibitor | TRPC4 agonist
Cc1ccc(N2C(=O)CC(=O)NC2=O)c(C)c1 | i | i | i | i | i
O=C(CCc1ccc(O)cc1)N1C[C@H]2C[C@@H](C1)c1cccc(=O)n1C2 | i | i | i | i | i
NC(=O)c1cn(C2OC(CO)C(O)C2O)c2ncnc(N)c12 (centres undefined) | i | i | i | i | i
CC(C)C[C@H](NC(=O)[C@@H]1CCCN1C(=O)[C@@H](N)Cc1ccc(O)cc1)C(=O)NCC(N)=O | i | i | i | i | 53*
Cc1ccc(-c2nc(N(C)C3CCN(C)CC3)c3ccccc3n2)cc1 | 24* | i | i | i | i
Brc1ccc(-[n+]2c(-c3ccccc3)cc(-c3ccccc3)cc2-c2ccccc2)cc1 | i | i | i | i | i
COc1ccc(C(CNC(=O)Cc2ccc(Cl)c(Cl)c2)N(C)C)cc1 (centres undefined) | i | i | i | i | 173*
CN1C2CCC1C(COC(=O)c1ccccc1)C(O)C2 (centres undefined) | i | i | i | i | i
FC(F)(F)c1ccc(CN2CCNCC2)cc1 | 17* | i | i | i | i
CNCC(O)c1cc(OCc2ccccc2)c(OCc2ccccc2)cc1F (centres undefined) | i | i | i | i | i
CCCC(=O)c1ccc(CP(=O)(OCC)OCC)o1 | i | i | i | i | i
CNc1ccc2oc(C[C@H]3O[C@@]4(CC[C@H]3C)O[C@H]([C@H](C)C(=O)c3ccc[nH]3)[C@H](C)C[C@H]4C)nc2c1C(=O)O | i | i | i | i | 148*
CC/C(=C\C=C\[C@@H]1C=C[C@@H]2CCC[C@H]2[C@@H]1C(=O)c1ccc[nH]1)[C@@H]1O[C@@H]([C@@H](C)C(=O)O)CC[C@@H]1C | i | i | i | i | 67*
Cc1cccc(N=Cc2c(O)n(-c3ccccc3C)c(=O)[nH]c2=O)c1 | 24* | i | i | i | i
CCN(CC)C(=O)N[C@H]1C[C@@H]2c3cccc4[nH]cc(c34)C[C@H]2N(C)C1 | i | i | i | i | 83*
COc1ccc(CNC(=O)C(NC(C)=O)C(C)C)cc1OC (centres undefined) | i | i | i | i | i
CC12CN3CCN(C1)CC(C)(C3)C2=NN | i | i | i | i | i
Cc1ccc(NC(=S)NCCc2cnc[nH]2)cc1C | i | i | i | i | 225*
Cn1c(N2CCNCC2)nc2ccccc21 | i | i | i | i | 105*
CCOc1ccc(-c2c(C)n(-c3ccc(OCC)cc3)c3[n+]2CCCCC3)cc1 | i | 13* | i | -9.4* | i
CC1(C)CSC(=NCc2ccccc2)N1 | i | i | i | i | 68*
CNCCc1nc(N)n[nH]1 | i | i | i | i | 101*
CCN(CC)C(=O)c1ccc(NC(=O)c2cccc(C(F)(F)F)c2)cc1 | i | i | i | i | i
Cc1ccccc1-n1c(C)cc(/C=C2/C(=O)NC(=O)N(Cc3ccco3)C2=O)c1C | i | i | -6* | i | i
C[C@@H](N)Cc1cnc[nH]1 | i | i | i | i | 197*
SMILES | TRPC4 potent | TRPC6 activator | TRPC4 inh | TRPC6 inhibitor | TRPC4 agonist
O=c1[nH]c(=O)n(Cc2ccc(F)cc2)c(O)c1/C=N/Nc1ccccc1 | i | i | i | i | i
COc1ccc(-n2c(Cc3cccc([N+](=O)[O-])c3)nc3ccccc3c2=O)cc1 | i | i | i | i | i
COc1ccc(CNCCc2ccc(Cl)cc2)c(OC)c1OC | i | i | i | i | 62*
O=c1[nH]c(=S)n(-c2ccccc2)c(O)c1/C=N/N1CCOCC1 | i | i | i | i | i
COc1cccc(CN2CCNCC2)c1OC | i | i | i | i | i
O=C(NCCO)c1nsnc1NCCCl | i | i | i | i | i
CN1C[C@H](CO)C[C@@H]2c3cccc4[nH]cc(c34)C[C@H]21 | i | i | i | i | i
Cc1cc(OC(C)C(=O)NCC(O)c2ccccc2)c2c3c(c(=O)oc2c1)CCC3 (centres undefined) | i | i | i | i | i
Cn1cc[n+](C)c1P(=S)(c1ccccc1)c1ccccc1 | i | i | i | i | 66*
COc1ccc(CNC(=O)CCC(=O)N2C[C@H]3C[C@H](C2)c2cccc(=O)n2C3)cc1 | i | i | i | i | i
O=C(O)Cc1cnc[nH]1 | i | i | i | i | i
CC(=O)OC1(c2ccccc2)CCN(C2CCCCC2)CC1C (centres undefined) | i | i | -6* | i | i
Cc1c(O)ccc(C(=O)CN2CC(C)OC(C)C2)c1O (centres undefined) | i | i | i | i | i
CCN(CC)c1nc2c(C)cccn2c(=O)c1C=C1C(=O)NC(=O)NC1=O | 14* | i | i | i | i
C=CC[N+]1(C)CC[C@]23c4c5ccc(O)c4O[C@H]2C(=O)CC[C@@]3(O)[C@H]1C5 (some centres undefined) | i | i | i | i | i
Cc1ccc(C)c(NC(=S)NCCc2cnc[nH]2)c1 | i | i | i | i | 142*
COc1ccc(Cl)cc1C(=O)C1CCCN(CCO)C1 (centres undefined) | i | i | i | i | 70*
O=C(O)c1cccc(NC(=O)N2C[C@H]3C[C@@H](C2)c2cccc(=O)n2C3)c1 | i | i | i | i | i
COc1cc(C(=S)N2CCOCC2)cc(OC)c1OC(=O)Cc1ccccc1 | i | i | i | i | i
CCN1CCN(S(=O)(=O)c2ccc(Cl)c(C(=O)Nc3ccc(C(=O)N(CC)CC)cc3)c2)CC1 | i | i | i | i | 48*
C=CCn1c(O)c(C=NCCN2CCOCC2)c(=O)[nH]c1=S | 10* | i | i | i | i
